One assay deals with MDA-MB-435. Briefly: Cytotoxicity against human MDA-MB-435 cells assessed as growth inhibition at 10 uM after 48 hrs by SRB assay. Conditions: MDA-MB-435, 48 h, read-out: GI. It counts as functional. In a few lines:
(§1)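 Single-dose NCI 60-cell screen at 10 µM with 48 h exposure and sulforhodamine B read-out. Values are percentage growth per cell line. A summary ratio counts cell lines with 0–50% growth over all cell lines tested.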
(In general: Sulforhodamine B stains cellular protein and so reports cell mass.)

The next assay deals with SR. Briefly: Cytotoxicity against human SR cells assessed as growth inhibition at 10 uM after 48 hrs by SRB assay. In kind it is functional. Conditions: read-out: GI. In short, it runs like this:
as §1

The species named for a further assay is Ovis aries. Briefly: Inhibition of sheep brain tubulin assembly at 100 uM by DAPI staining-based fluorescence assay. In a few lines:
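Tubulin from sheep brain, purified by two assembly–disassembly cycles, at about 2–3 mg/mL in 0.1 M MES, 0.5 mM MgCl2, 1 mM EGTA, 1 mM GTP, pH 6.6. Assembly followed by DAPI fluorescence at 37 °C. Single-point inhibition tested at 100 µM. IC50 is the concentration halving the assembly rate relative to no compound, mean of two experiments, with reference inhibitors run the same day.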

For the next assay, the system named is K562. Briefly: Cytotoxicity against human K562 cells assessed as growth inhibition at 10 uM after 48 hrs by SRB assay. In kind it is functional. The following applies: K562, 48 h, read-out: GI. In a few lines: as §1
A further assay relates to NCI-H522. Briefly: Cytotoxicity against human NCI-H522 cells assessed as growth inhibition at 10 uM after 48 hrs by SRB assay. Conditions: NCI-H522, 48 h, read-out: GI. In kind it is functional. In a few lines: as §1
The next assay relates to NCI/ADR-RES. The assay can be described thus: Cytotoxicity against human NCI/ADR-RES cells assessed as growth inhibition at 10 uM after 48 hrs by SRB assay. The following applies: read-out: GI. It counts as functional. In a few lines:
as §1

The subject of the next assay is KM12. The assay can be described thus: Cytotoxicity against human KM12 cells assessed as growth inhibition at 10 uM after 48 hrs by SRB assay. It counts as functional. Conditions: KM12, 48 h, read-out: GI. In short, it runs like this:
as §1

Another assay has as its system HL-60(TB). The assay can be described thus: Cytotoxicity against human HL-60(TB) cells assessed as growth inhibition at 10 uM after 48 hrs by SRB assay. In kind it is functional. Conditions: HL-60, 48 h, read-out: GI. In a few lines:
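Single high dose of 10 µM in the NCI 60-cell disease-oriented human tumour panel, with 48 h exposure and sulforhodamine B read-out of percentage growth.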

The subject of the next assay is HCT-15. Briefly: Cytotoxicity against human HCT15 cells assessed as growth inhibition at 10 uM after 48 hrs by SRB assay. In kind it is functional. Conditions: HCT-15, 48 h, read-out: GI. In a few lines:
as §1

The test system of another assay is M14. Briefly: Cytotoxicity against human M14 cells assessed as growth inhibition at 10 uM after 48 hrs by SRB assay. It counts as functional. The following applies: M14, 48 h, read-out: GI. In short, it runs like this: as §1
The test system of another assay is MDA-MB-468. The assay can be described thus: Cytotoxicity against human MDA-MB-468 cells assessed as growth inhibition at 10 uM after 48 hrs by SRB assay. In kind it is functional. The following applies: MDA-MB-468, 48 h, read-out: GI. In short, it runs like this: as §1
Another assay relates to MCF7. The assay can be described thus: Cytotoxicity against human MCF7 cells assessed as growth inhibition at 10 uM after 48 hrs by SRB assay. In kind it is functional. Conditions: MCF7, 48 h, read-out: GI. In a few lines:
as §1

Another assay concerns SW-620. Briefly: Cytotoxicity against human SW620 cells assessed as growth inhibition at 10 uM after 48 hrs by SRB assay. It counts as functional. Conditions: SW-620, 48 h, read-out: GI. In short, it runs like this: as §1
A further assay relates to HCC 2998. The assay can be described thus: Cytotoxicity against human HCC2998 cells assessed as growth inhibition at 10 uM after 48 hrs by SRB assay. Conditions: HCC 2998, 48 h, read-out: GI. In kind it is functional. In short, it runs like this: as §1
In another assay the test system is UACC-257. Briefly: Cytotoxicity against human UACC257 cells assessed as growth inhibition at 10 uM after 48 hrs by SRB assay. It counts as functional. The following applies: UACC-257, 48 h, read-out: GI. In short, it runs like this: as §1
The subject of the next assay is UO-31. The assay can be described thus: Cytotoxicity against human UO31 cells assessed as growth inhibition at 10 uM after 48 hrs by SRB assay. In kind it is functional. The following applies: UO-31, 48 h, read-out: GI. In a few lines:
as §1

A further assay deals with PC-3. Briefly: Cytotoxicity against human PC3 cells assessed as growth inhibition at 10 uM after 48 hrs by SRB assay. It counts as functional. The following applies: PC-3, 48 h, read-out: GI. In a few lines:
as §1

The next assay relates to SNB-75. The assay can be described thus: Cytotoxicity against human SNB75 cells assessed as growth inhibition at 10 uM after 48 hrs by SRB assay. It counts as functional. The following applies: SNB-75, 48 h, read-out: GI. In short, it runs like this:
as §1

The next assay concerns HOP-62. The assay can be described thus: Cytotoxicity against human HOP62 cells assessed as growth inhibition at 10 uM after 48 hrs by SRB assay. In kind it is functional. Conditions: HOP-62, 48 h, read-out: GI. In short, it runs like this: as §1

SMILES strings stand for the structures.

The term inhibition denotes the drop in the measured response relative to a control, in per cent. A higher inhibition goes with strong suppression.

Regarding `COc1cc(C(=O)c2cc(OC)c(O)c(OC)c2)c(OC)cc1F`, the results for the inhibition of growth at 10 µM in the assay on MDA-MB-435 and in the assay with SR were 21% and 22%, respectively. For the same compound, in the assay filed under Ovis aries, the inhibition was determined as 48%.
Regarding `COc1ccc(C(O)c2cc(F)c(F)c(OC)c2F)cc1O` (stereo not given), the inhibition of growth at 10 µM in the assay on K562 was determined as 41%; in the assay with NCI-H522 it was 53%; in the assay with NCI/ADR-RES it was 35%; in the assay on SR, 33%; in the assay with KM12, 26%. For the same compound, the inhibition in the assay filed under Ovis aries turned out to be 49%.
With `COc1ccc(C(=O)c2ccc(OC)c(N)c2OC)cc1F`, the inhibition of growth at 10 µM in the assay with HL-60(TB) stood at 49%; in the assay on K562 it was 71%; in the assay on HCT-15, 53%; with M14, 43%; in the assay on MDA-MB-468, 81%; in the assay with MDA-MB-435, 100%. Besides, the inhibition of growth at 10 µM with NCI-H522 is 45%; in the assay with SR it was 61%; in the assay with MCF7, 52%; with SW-620, 77%; with HCC 2998, 72%; with KM12, 59%. The same compound had an inhibition in the assay listed under Ovis aries of 45%.
As for `COc1ccc(C(=O)c2cc(F)c(F)c(OC)c2F)c(OC)c1NC(C)=O`, the inhibition of growth at 10 µM in the assay with UACC-257 was determined as 21%; in the assay with UO-31, 30%; with MDA-MB-468, 81%; in the assay on NCI-H522 it was 83%; with PC-3, 27%; in the assay on NCI/ADR-RES it was 55%. Besides, the inhibition of growth at 10 µM in the assay on SR came to 49%; in the assay on SNB-75, 44%; in the assay with HOP-62 it was 30%; in the assay on SW-620, 37%; with HCC 2998, 31%; with KM12, 57%. The compound further returned an inhibition in the assay filed under Ovis aries of 39%.

Values taken from ChEMBL document CHEMBL2384929, “Synthesis and biological evaluation of fluoro analogues of antimitotic phenstatin” (Bioorg Med Chem, 2013).
